The values that follow come from ChEMBL document CHEMBL1133603, “Synthesis and antimalarial activity of artemisinin derivatives containing an amino group” (2000).

“And” between values parts separate entries of the source, which are not always exact repeats. Identical values can stand only once.

Assay [1] has as its system Plasmodium berghei. Briefly: Antimalarial activity against Plasmodium berghei K173 after peroral dose.
For assay [2], the system named is Plasmodium berghei. Described as above. The source holds these as a separate data set.
Assay [3] deals with Monkey. Briefly: Percent parasitaemia before treatment at a dose of 10 mg/kg/day after oral administration on Plasmodium knowlesi in rhesus monkeys (7-day treatment). The assay is classed as functional, Cercopithecidae. Put shortly: (§1)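 Rhesus monkeys inoculated intravenously on D0 with 2 × 107 P. knowlesi. Compounds given orally once daily D0–D6 (7-day treatment) at 3.16 or 10.0 mg/kg/day, as stated per line. Parasitaemia followed to assess clearance rapidity; cure or recrudescence also recorded.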

The test system of assay [4] is Monkey. Briefly: Percent parasitaemia before treatment at a dose of 3.16 mg/kg/day after oral administration on Plasmodium knowlesi in rhesus monkeys (7-day treatment). The class given is functional, Cercopithecidae. The method in brief:
as §1

In assay [5] the test system is Monkey. Briefly: Mean time for 50% reduction in parasitaemia at a dose of 10 mg/kg/day after oral administration on Plasmodium knowlesi in rhesus monkeys (7-day treatment). The assay is classed as functional, Cercopithecidae. Put shortly:
as §1

Assay [6] concerns Monkey. Briefly: Mean time for 50% reduction in parasitaemia at a dose of 3.16 mg/kg/day after oral administration on Plasmodium knowlesi in rhesus monkeys (7-day treatment). The class given is functional, Cercopithecidae. The method in brief: as §1
Assay [7] deals with Monkey. In words: Mean time for 90% reduction in parasitaemia at a dose of 10 mg/kg/day after oral administration on Plasmodium knowlesi in rhesus monkeys (7-day treatment). The class given is functional, Cercopithecidae. Put shortly: as §1
Assay [8] relates to Monkey. Briefly: Mean time for 90% reduction in parasitaemia at a dose of 3.16 mg/kg/day after oral administration on Plasmodium knowlesi in rhesus monkeys (7-day treatment). The class given is functional, Cercopithecidae. Put shortly: as §1
In assay [9] the test system is Monkey. In words: Time of clearance after oral administration on Plasmodium knowlesi in rhesus monkeys (7-day treatment). The assay is classed as functional, Cercopithecidae. The method in brief: as §1
Assay [10] concerns Monkey. Briefly: Percent parasitaemia before treatment at a dose of 10 mg/kg/day after oral administration on Plasmodium knowlesi in rhesus monkeyss (7-day treatment). The class given is functional, Cercopithecidae. The method in brief: as §1
Assay [11] concerns Plasmodium berghei. In words: Antimalarial activity against Plasmodium berghei […] after subcutaneous dose. The assay is classed as functional. Put shortly: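 Mice inoculated intraperitoneally on day 0 with 1.5 × 107 P. berghei K173 parasitized cells. Test agents dissolved or ground in water or peanut oil, given once daily D0–D3 at 0.625, 1.25, 2.5, 5 and 10 mg/kg, orally or subcutaneously. Blood smears taken D4, stained and examined by microscopy.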

On to `C[C@@H]1CCC2[C@@H](C)[C@@H](OCCCN3CCOCC3)O[C@@H]3O[C@@]4(C)CCC1[C@@]23OO4.O=C(O)/C=C/C(=O)O` (stereo partly specified), for which, in the assay on Plasmodium berghei [1], the SD50 was found to be 1.33 mg/kg/day. This molecule had an SD90 in the assay with Plasmodium berghei [2] of 11.19 mg/kg/day.
On to `C[C@H]1C(OC(=O)CCC(=O)O)O[C@@H]2O[C@@]3(C)CCC4[C@H](C)CCC1[C@]42OO3` (stereo partly specified), for which the results for the Parasitemia in the assay with Monkey [3] and with Monkey [4] were 35% and 42.7%, respectively. Also, the Reduction was 8.21 h in the assay with Monkey [5], 7.84 h with Monkey [6], 13.74 h in the assay on Monkey [7] and 13.3 h in the assay with Monkey [8]. The Parasite_Clearance_time in the assay on Monkey [9] was 50 h and 54 h. In the assay with Plasmodium berghei [1], this molecule gave an SD50 of 6.33 mg/kg/day. Also, the SD90 with Plasmodium berghei [2] was 23.39 mg/kg/day.
`C[C@@H]1CCC2[C@@H](C)[C@@H](OCCNCCO)O[C@@H]3O[C@@]4(C)CCC1[C@@]23OO4.O=C(O)/C=C\C(=O)O` (stereo partly specified) showed a Parasitemia with Monkey [10] of 74%. For the same molecule, the results for the Reduction with Monkey [6] and with Monkey [8] were 4.5 h and 11.38 h, respectively. In the assay on Monkey [9], the Parasite_Clearance_time was 52 h. Besides, the SD50 with Plasmodium berghei [11] worked out at 27.66 mg/kg/day; in the assay with Plasmodium berghei [1] it was 1.74 mg/kg/day. In addition, the SD90 in the assay on Plasmodium berghei [11] is 165.96 mg/kg/day; in the assay with Plasmodium berghei [2], 5.08 mg/kg/day.
As to `CCN(CC)CCO[C@H]1O[C@@H]2O[C@@]3(C)CCC4[C@H](C)CCC([C@H]1C)[C@]42OO3.O=C(O)C(=O)O` (stereo partly specified), the results for the Reduction in the assay on Monkey [6] and with Monkey [8] were 4.5 h and 11.38 h, respectively. Besides, in the assay with Monkey [9], the Parasite_Clearance_time was 52 h. The molecule further showed an SD50 in the assay with Plasmodium berghei [11] of 24.57 mg/kg/day. The molecule also registered an SD90 in the assay with Plasmodium berghei [11] of 255.83 mg/kg/day.
In the case of `C[C@@H]1CCC2[C@@H](C)[C@@H](OCCCN3CCOCC3)O[C@@H]3O[C@@]4(C)CCC1[C@@]23OO4.O=C(O)/C=C\C(=O)O` (stereo partly specified), the Reduction amounted to 5.19 h in the assay on Monkey [6] and 11.8 h in the assay on Monkey [8]. Further, the Parasite_Clearance_time in the assay with Monkey [9] came to 40 h. The SD50 amounted to 5.57 mg/kg/day with Plasmodium berghei [11] and 1.82 mg/kg/day in the assay with Plasmodium berghei [1]. Besides, the SD90 is 302.49 mg/kg/day in the assay with Plasmodium berghei [11] and 5.28 mg/kg/day in the assay with Plasmodium berghei [2].
In the case of `C[C@@H]1CCC2[C@@H](C)[C@@H](OCCN3CCOCC3)O[C@@H]3O[C@@]4(C)CCC1[C@@]23OO4.O=C(O)C(=O)O` (stereo partly specified), the SD50 in the assay on Plasmodium berghei [1] was found to be 1.61 mg/kg/day. The SD90 in the assay with Plasmodium berghei [2] amounted to 5.26 mg/kg/day.
With `C[C@@H]1CCC2[C@@H](C)[C@@H](OCCN(C)C)O[C@@H]3O[C@@]4(C)CCC1[C@@]23OO4.O=C(O)C(=O)O` (stereo partly specified), the results for the Parasitemia in the assay on Monkey [3] and with Monkey [4] were 42.5% and 51.5%, respectively. Moreover, the Reduction with Monkey [5] is 6.25 h; in the assay with Monkey [6], 5.29 h; with Monkey [7] it was 13.98 h; in the assay on Monkey [8], 12.09 h. In the assay on Monkey [9], this molecule had a Parasite_Clearance_time of 44 h. The SD50 in the assay with Plasmodium berghei [11] came to 24.57 mg/kg/day; in the assay on Plasmodium berghei [1] it was 1.61 mg/kg/day. Also, the SD90 with Plasmodium berghei [11] came to 255.83 mg/kg/day; in the assay on Plasmodium berghei [2], 4.71 mg/kg/day.
On to `C[C@@H]1CCC2[C@@H](C)[C@@H](OCCN3CCOCC3)O[C@@H]3O[C@@]4(C)CCC1[C@@]23OO4.O=C(O)/C=C\C(=O)O` (stereo partly specified), for which the SD50 in the assay with Plasmodium berghei [1] came out at 1.82 mg/kg/day. This molecule gave an SD90 in the assay with Plasmodium berghei [2] of 7.29 mg/kg/day.
